CHT inh – inhibitors of human choline transporter CHT; Q9GZV3; CHT-expressing cells, membrane potential dye, choline response; stronger effect = lower value; B-score at 10 µM; actives 0.86% (n = 310,000); AID 488975;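 active means B-score over 3 SD under the library average, and starting fluorescence ratio not unusually high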;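 further: choline stimulus applied at its EC90 after an EC20 pre-addition; B-score computed on integrated fluorescence ratio after choline addition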
Target sequence (Q9GZV3 whole entry, looked up): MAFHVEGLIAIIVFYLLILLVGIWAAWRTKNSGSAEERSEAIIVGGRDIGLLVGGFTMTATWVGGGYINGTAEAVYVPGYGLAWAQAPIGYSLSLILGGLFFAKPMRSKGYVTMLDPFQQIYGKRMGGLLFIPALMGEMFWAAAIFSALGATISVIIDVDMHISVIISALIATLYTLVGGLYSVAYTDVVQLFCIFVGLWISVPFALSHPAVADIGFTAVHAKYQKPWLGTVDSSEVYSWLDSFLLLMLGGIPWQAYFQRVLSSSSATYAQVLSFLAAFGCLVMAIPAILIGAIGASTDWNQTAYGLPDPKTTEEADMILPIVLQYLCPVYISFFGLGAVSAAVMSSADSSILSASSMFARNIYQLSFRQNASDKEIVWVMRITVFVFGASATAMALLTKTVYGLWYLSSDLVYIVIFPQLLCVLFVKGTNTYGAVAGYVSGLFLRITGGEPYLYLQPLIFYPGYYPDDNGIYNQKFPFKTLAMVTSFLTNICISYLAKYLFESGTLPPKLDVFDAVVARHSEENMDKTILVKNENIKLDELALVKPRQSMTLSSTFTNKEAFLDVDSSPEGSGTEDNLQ
CHT allo act – human CHT allosteric activation; Q9GZV3; CHT-expressing cells, membrane potential dye, choline EC20; stronger effect = higher value; LV-AA mutant CHT in HEK293 cells; B-score at 10 µM; actives 0.49% (n = 310,000); AID 488977;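 active means initial fluorescence not abnormally high and integrated response B-score, plate-corrected, over 3 SD above library mean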
T cruzi inh – blocks replication of Trypanosoma cruzi; T. cruzi beta-gal in NIH3T3, luminescence, 90 h; inhibition, % (no concentration beside the values); actives 1.4% (n = 300,000); AID 1885;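 active means mean inhibition across valid replicates above about 55%, limit read from the data; inconclusive means mean below that limit but half or more replicates reach it; inactive means mean below it, under half of replicates reach it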;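 further: signal also drops with host cell toxicity which is not excluded here; higher percent means less beta-gal luminescence so fewer parasites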
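Incubation – ≥90 h infection period, 3 h prior cell attachment · System – NIH/3T3 fibroblasts plus reporter T. cruzi · Doses – compound pinned at 50 nL/well, DMSO · Read-out basis – percent inhibition of parasite-derived β-gal signal · Signal – luminescent β-galactosidase signal after 60 min lysis · Also added – 5000 T. cruzi trypomastigotes/well · Medium – Low-serum DMEM with 2% FBS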
PolyA inhibitor – inhibitors of polyadenylation in S. cerevisiae. S. cerevisiae SKY197-pL101 polyadenylation reporter, beta-gal luminescence; efflux-impaired pdr1/pdr3 knockout yeast; score 100 = 6 SD above DMSO. activity score, % at 12 µM. actives 0.02% (n = 300,000). AID 1875;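 active means lowest replicate activity score at least 50, where 100 means six control SD above control mean; inconclusive means lowest score under 50 but half or more replicates reach 50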;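 further: yeast exposed to compound for 9 h at 30 °C; higher score means more reporter readthrough which indicates perturbed polyadenylation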
CHT act confirm – confirmation of human choline transporter (CHT) activators. shares compounds with CHT allo act. actives 91% (n = 2,500). CHT-expressing cells, membrane potential dye fluorescence (FDSS); % of choline EC20–EC90 response window; HEK293 expressing CHT LV-AA mutant; choline added at its EC20. activation, % at 10 µM;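 active means primary screen active, with duplicate mean activation above negative control mean plus 3 SD, cut at about 11% in these data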
HEK293 MP dye – activity in parental HEK293 cells lacking CHT; shares compounds with CHT allo act; membrane potential dye fluorescence (FDSS); measured after EC20 choline addition; ratio readout change at 10 µM, hits read low; actives 62% (n = 2,500); AID 623908;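 active means duplicate-averaged ratio beyond 3 SD from buffer wells, up or down, though filed actives are nearly all decreases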
Hits are given with their value; n = inactive; u = inconclusive; x = no result shown. Only some compounds are listed: those with a hit (about 2.6% of all), similar ones and a draw of the others.

SMILES | CHT inh | CHT allo act | T cruzi inh | PolyA inhibitor | CHT act confirm | HEK293 MP dye
Cc1ccc(S(=O)(=O)N(C)C)cc1NC(=S)NC(=O)C12CC3CC(CC(C3)C1)C2 | n | n | n | n | n | n
COc1ccc(C(NC(C)=O)c2nccc3cc(OC)c(OC)cc23)cc1OC (stereo not given) | n | n | n | n | x | x
CC(=O)c1cnc(Nc2nc(C)c3ccccc3n2)nc1C | n | n | n | n | 44 | -45
O=C(CSc1ccc2nnc(-c3cccnc3)n2n1)N1CCOCC1 | n | 7.11 | n | n | 30.4 | -25.9
CCOC(=O)c1c(-c2ccccc2)oc2ccc(OCC(O)CN(C)C)cc12 (stereo not given) | n | n | n | n | x | x
CC(=O)Nc1cccc(NC(=O)CCNC(=O)c2ccccc2)c1 | n | n | n | n | x | x
COC(=O)c1nc(-c2ccccc2)nc(-c2ccccc2)c1C(=O)OC | n | n | n | n | x | x
CC(C)c1ccc(C(C(=O)NC2CCCC2)N(C(=O)c2csnn2)C2CC2)cc1 (stereo not given) | n | n | n | n | x | x
CC1CC(C)CN(C(=O)C2CCCN(S(=O)(=O)c3cnc[nH]3)C2)C1 (stereo not given) | n | n | n | n | x | x
CCOC(=O)c1c(CN2CCN(C)CC2)n(C)c2cc(Br)c(OC)cc12 | n | n | n | n | 39 | -55
CCN(c1ccccc1)S(=O)(=O)c1ccc(C(=O)Nc2ncccc2O)cc1 | n | n | n | n | x | x
O=C(O)/C=C/c1cn(-c2ccccc2)nc1-c1ccccc1 | n | n | n | n | x | x
COc1cc(-c2noc(C)c2/C=C/c2ccc(N)cc2)cc(OC)c1OC | n | 10 | n | n | 42 | n
CN1CCC(OC(=O)c2ccco2)CC1 | n | n | n | n | x | x
Cc1cc(C)n2[nH]c(=O)c(N=Nc3ccc(S(N)(=O)=O)cc3)c2n1 | n | 9.2 | n | n | 70 | -81
COc1ccc(NCc2nc3ccccc3n2CCOc2ccccc2)cc1 | n | 6.4 | 69 | n | 24 | n
O=C(C[n+]1cc(-c2ccccc2)n2c1CCCCC2)c1ccc(Br)cc1 | n | n | n | n | x | x
COc1ccc(-n2c(-c3ccc(Br)cc3)c[n+]3c2SC(C)C3)cc1 (stereo not given) | n | n | 90 | n | 36 | -52
Cc1cc(N2CCN(CC(O)C(F)(F)F)CC2)c2ccccc2n1 (stereo not given) | n | n | n | n | 72 | -72
COc1ccc(C2CC(c3c(O)cc(C)oc3=O)=NCCS2)c(OC)c1 (stereo not given) | n | 7.6 | x | x | 51 | n
CC(C)CCOP(=O)(c1ccc(N(C)C)cc1)C(Nc1ccccc1)c1ccc(N(C)C)cc1 (stereo not given) | n | n | x | n | x | x
CCN(CC)S(=O)(=O)c1cc(C(=O)OCC(=O)Nc2cccc(S(=O)(=O)N(C)C)c2)ccc1F | n | 15 | n | n | 22 | n
CCOC(=O)N1CCN(c2ccnc3cc(Cl)ccc23)CC1 | n | n | n | n | x | x
CCCn1c(N2CCN(Cc3cccc(C)c3)CC2)nc2c1c(=O)[nH]c(=O)n2C | n | n | n | n | 12.3 | -27.6
CCCCN(CCCC)CC(O)COc1ccccc1Br (stereo not given) | n | 6.75 | n | n | 25.8 | n
SMILES | CHT inh | CHT allo act | T cruzi inh | PolyA inhibitor | CHT act confirm | HEK293 MP dye
Cc1cc(C)c2[nH]c(=O)c(C(c3nnnn3CC3CCCO3)N3CCC(C)CC3)cc2c1 (stereo not given) | n | n | n | n | x | x
Cc1ccc(-n2c(-c3ccncc3)n[nH]c2=S)c(C)c1 | n | n | n | n | x | x
O=C(Nc1nc2ccccc2n1CCN1CCCCC1)c1ccco1 | n | 8.1 | n | n | 29 | -41
Cc1ccc(O)c(C(=O)c2cnn(C(=O)Cc3csc(C)n3)c2)c1 | n | n | x | x | 37.4 | -42.9
COc1ccccc1CNc1nc2ccccc2n1CCN1CCCCC1 | n | 6.3 | n | n | 40 | -22
C[n+]1c2n(c3ccccc31)N=C(c1ccc(-c3ccccc3)cc1)CS2 | n | 7.9 | 60 | n | 40 | -35
COc1cc(C(=O)N/C(=C\c2cn(C)c3ccccc23)C(=O)NCCCN2CCOCC2)cc(OC)c1OC | n | n | n | n | x | x
COc1ccc(-c2c[n+](CC(=O)c3cccs3)c3n2CCC3)cc1 | n | n | n | n | 44 | -31
CC1CCC(NC(=O)CCCn2sc3ccccc3c2=O)CC1 (stereo not given) | n | 8.7 | n | n | 27 | n
Nc1c(C(=O)Nc2cccc(F)c2)nnn1-c1ccc2c(c1)OCCO2 | n | n | n | n | x | x
C[n+]1c2n(c3ccccc31)N=C(c1ccccc1)CS2 | n | 7.1 | n | n | 58 | -55
Cc1cc(C)c2c(n1)nn1c(N3CCN(c4ccccc4)CC3)cc(C)nc21 | n | n | n | n | x | x
CCN(C(=O)CCCCC(=O)N(CC)c1ccccc1)c1ccccc1 | n | n | n | n | x | x
CC1(OC(=O)CCc2ccccc2)C(=O)C=C2C=C(c3ccc(C#N)cc3)N(CCc3c[nH]c4ccccc34)C=C2C1=O (stereo not given) | n | n | n | n | x | x
CCC1=C(OC(=O)N(CC)CC)N2C(=O)OC(=NCC3CC3)[C@]2(Cc2ccccc2)[C@H]2C1=CC[C@H]1C(=O)N(C)C(=O)[C@H]12 | n | 7.16 | n | n | 39.8 | n
CCN(CC)CCCCNc1ncc2cc(-c3cc(OC)cc(OC)c3)c(NC(=O)NC(C)(C)C)nc2n1 | n | 6.7 | n | n | 47 | -23
COCC(=O)n1nc(NCc2ccc(OC)cc2)nc1NCc1ccc(OC)cc1 | n | n | n | n | 10 | n
Cc1conc1NC(c1cccs1)c1ccc2cccnc2c1O (stereo not given) | n | n | n | n | x | x
O=c1cc(CN2CCN(Cc3ccccc3)CC2)c2ccc(O)c(O)c2o1 | n | n | n | n | x | x
COc1ccc(C[C@H]2CN3C(=NC[C@H]3Cc3ccccc3)N2CCNC(=O)CCC2CCCCC2)cc1 | n | n | n | n | 32 | n
c1ccc2c(c1)N1CCN=C1N2CCN1CCCCC1 | n | 9.8 | n | n | 80 | -80
